Laboratory results: article PMC10187672 (RNA, 2023)
Where “and” joins values, the source holds several entries; their conditions need not be identical. Equal values may be shown once.

Assays:
[1] = test system: 4A1^F163L/4A2^− eHAP1 cells; assay: Luciferase NMD reporter assay; assay type: cell-based; conditions: 6 h exposure
Outline: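 Cells were transfected at 75% confluency with an FLuc-β-globin plasmid (PTC-containing or control, with or without an upstream HCV IRES) plus an HCV-IRES RLuc plasmid. The next day they were reseeded and left to recover for 24 h, then given compound for 6 h. Cells were lysed and both luciferases read by luminometry. n = 3 ± SD.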

[2] = test system: Krebs-2 translation extracts; assay: In vitro translation of FF/HCV/Ren bicistronic reporter mRNAs; assay type: biochemical; conditions: Krebs-2 extracts, 1 h at 30°C
Outline: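 Reporter mRNAs were used at 10 ng/µL final. FLuc and RLuc activities were read by luminometry, and RLU were normalized to DMSO vehicle controls.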

[3] = test system: TCR-β minigene mRNA (NMD) in HeLa cells; assay: NMD assay, RT-qPCR of TCR-β minigene mRNA in PTC− and PTC+ HeLa cells; assay type: cell-based; conditions: for TCR-β mRNA levels in PTC+ cells / TCR-β mRNA levels in PTC− cells: normalized to β-actin; for TCR-β mRNA levels in PTC− cells: PTC− HeLa cells
Outline: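 HeLa cells carrying a TCR-β minigene with or without a PTC were seeded at 100,000/well and exposed to compound across a concentration series for 1 h or 5 h. Total RNA was TRIzol-extracted, and 500 ng was reverse-transcribed with oligo(dT) primer. EvaGreen qPCR followed, with TCR-β normalized to β-actin. n = 3 ± SD.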

[4] = molecular target: T1, eIF4A3 (Homo sapiens, UniProt P38919); assay: Fluorescence polarization; assay type: binding; conditions: 10 µM compound, 1 mM AMPPNP
[5] = molecular target: T2, eIF4A1 (Homo sapiens, UniProt P60842); assay: FP dissociation of preformed protein•ATP•RNA•compound complexes; assay type: binding; conditions: 10 µM compound, 1 mM ATP, 1000-fold molar excess unlabeled poly r(AG)8 RNA
Outline: (§1)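 Recombinant His6-tagged human protein was expressed in E. coli BL21(DE3) and Ni-NTA purified. Complexes were preformed for 30 min at RT in the dark in FP buffer (HEPES-NaOH pH 8, 0.1% DMSO) with 1.5 µM protein, 10 nM FAM-poly r(AG)8 and 1 mM ATP. DMSO reactions used 25 µM protein. After adding 10 µM unlabeled RNA, FP was read every 10 sec. Half-life came from a one-phase exponential decay fit (Y0 = 1, plateau = 0).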

[6] = test system: 4A1^F163L/4A2^− eHAP1 cells; assay: RT-qPCR of FF-4.04 and FF-4.06 reporter mRNA; assay type: cell-based; conditions: 5 h exposure, normalized to GAPDH, relative to DMSO
Outline: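 Cells were nucleofected with the PTC-containing or control FLuc-β-globin reporter and selected as a pool in G418 (1.6 mg/mL). They were seeded at 250,000/well and exposed to compound for 5 h. After TRIzol extraction and oligo(dT) cDNA synthesis, EvaGreen qPCR used β-globin (HBB) primers. Values were normalized to GAPDH and expressed relative to DMSO.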

[7] = test system: SC35 mRNA in 4A1^F163L/4A2^− eHAP1 cells; assay: RT-qPCR of endogenous SC35 and HPRT mRNA; assay type: cell-based; conditions: 5 h exposure, normalized to β-actin
Outline: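 Cells were seeded at 250,000/well and given a concentration series of compound for 5 h. Total RNA was TRIzol-extracted, and 500 ng was reverse-transcribed with oligo(dT) primer. EvaGreen qPCR measured SC35 and HPRT, normalized to β-actin and expressed as fold change versus DMSO.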

[8] = molecular target: T1, eIF4A3; assay: FP dissociation of preformed protein•ATP•RNA•compound complexes; assay type: binding; conditions: 10 µM compound, 1 mM ATP, 1000-fold molar excess unlabeled poly r(AG)8 RNA
Outline: as §1

[9] = test system: HeLa cells harboring a (TCR)-β minigene; assay: [35S]-Methionine labeling of de novo protein synthesis; assay type: cell-based; conditions: 1 h exposure, labeling last 15 min
Outline: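 PTC+ minigene HeLa cells were seeded at 50,000/well and treated with compound for 1 h the next day, with [35S]-Met/Cys added for the final 15 min. Cells were washed and lysed in RIPA buffer, and lysates were spotted on paper and TCA-precipitated. Radioactivity was measured by scintillation counting and normalized to total protein. n = 3 ± SD.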

[10] = molecular target: T2, eIF4A1; assay: Fluorescence polarization; assay type: binding; conditions: 10 µM compound, 1 mM AMPPNP

T1 sequence (P38919 whole entry, species assumed): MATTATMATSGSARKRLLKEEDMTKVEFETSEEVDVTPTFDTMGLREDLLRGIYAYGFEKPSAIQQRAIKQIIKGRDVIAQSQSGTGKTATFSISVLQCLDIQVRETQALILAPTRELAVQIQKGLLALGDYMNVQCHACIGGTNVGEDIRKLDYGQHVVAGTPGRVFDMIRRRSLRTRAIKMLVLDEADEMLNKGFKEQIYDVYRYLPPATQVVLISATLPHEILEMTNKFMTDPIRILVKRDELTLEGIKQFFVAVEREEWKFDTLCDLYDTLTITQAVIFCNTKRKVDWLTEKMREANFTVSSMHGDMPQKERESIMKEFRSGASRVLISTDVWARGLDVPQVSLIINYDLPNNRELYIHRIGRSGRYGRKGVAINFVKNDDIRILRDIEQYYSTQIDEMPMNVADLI
T2 sequence (P60842 whole entry, species assumed): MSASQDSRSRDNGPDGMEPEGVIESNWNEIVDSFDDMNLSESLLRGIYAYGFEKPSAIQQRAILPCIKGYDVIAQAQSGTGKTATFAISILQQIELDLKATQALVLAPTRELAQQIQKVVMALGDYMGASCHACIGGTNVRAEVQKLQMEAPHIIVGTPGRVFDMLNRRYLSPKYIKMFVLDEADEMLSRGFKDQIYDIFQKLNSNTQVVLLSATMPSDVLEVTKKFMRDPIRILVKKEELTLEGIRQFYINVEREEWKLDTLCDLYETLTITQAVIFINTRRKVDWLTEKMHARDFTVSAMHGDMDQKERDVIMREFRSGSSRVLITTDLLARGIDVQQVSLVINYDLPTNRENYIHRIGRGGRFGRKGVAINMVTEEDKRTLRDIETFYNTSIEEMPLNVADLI

| Compound | Luc expression from FF-4.04 or FF-4.06 reporters ([1]; 300 nM, both reporters) | RLuc expression from internal HCV/Ren control [1] | Expression of HCV/FF-4.04 and HCV/FF-4.06 reporters ([1]; titration range tested) | Translational response of reporter mRNA with polypurine ([AG]10) 5′ leader [2] | Effect on TCR-β minigene mRNA levels ([3]; PTC+ HeLa cells, 1 µM compound for 1 h) | TCR-β mRNA levels in PTC+ cells ([3]; PTC+ HeLa cells, 5 h exposure) | Clamping of eIF4A3 to poly r(AG)8 RNA (ΔmP relative to DMSO) [4] | Fitted half-life T(1/2) of eIF4A1•ATP•RNA•compound complex [5] | FF-4.06 (NMD reporter) mRNA levels [6] | HPRT mRNA levels [7] | SC35 mRNA levels relative to DMSO controls [7] | Fitted half-life T(1/2) of eIF4A3•ATP•RNA•compound complex [8] | 35S-Met incorporation into proteins (translation) [9] | Translational response of all three reporters (AG, UC, NMD 5′ leaders) [2] | TCR-β mRNA levels in PTC− cells ([3]; 5 h exposure) | Clamping of eIF4A1 to poly r(AG)8 RNA (ΔmP relative to DMSO) [10] | Increase of PTC+ mRNA levels ([3]; PTC+ HeLa cells, 1 h exposure, highest concentration tested (200 nM)) | Increase of PTC+ mRNA levels ([3]; PTC+ HeLa cells, 5 h exposure) [fold] |
| --- | --- | --- | --- | --- | --- | --- | --- | --- | --- | --- | --- | --- | --- | --- | --- | --- | --- | --- |
| CONC(=O)[C@H]1[C@@H](O)[C@@]2(O)c3c(OC)cc(OC)cc3O[C@@]2(c2ccc(OC)cc2)[C@@H]1c1ccccc1 [CR-1-31B] | approximately twofold | No change | neither reporter showed a change in expression | conferred CR-1-31B responsiveness | no significant effect | substantial stabilization | able to induce clamping | 0.833 ± 0.005 h | increased only in the presence of CHX | not increased | did not significantly change | 0.4 ± 0.0067 h | translation was blocked |  |  |  |  |  |
| COc1ccc([C@@]23Oc4cc(OC)cc(OC)c4[C@]2(O)[C@H](O)[C@H](C(=O)N(C)C)[C@H]3c2ccccc2)cc1 [RocA] |  |  |  |  |  |  | able to induce clamping |  |  |  |  |  |  |  |  |  |  |  |
| C[C@@H]1C[C@@H]([C@H](O)CC2CC(=O)NC(=O)C2)C(=O)[C@@H](C)C1 [CHX, cycloheximide] |  |  |  |  |  | significantly increased |  |  | increased | not increased | significant increase |  |  | equally responsive | no impact |  |  |  |
| COC(=O)[C@H]1[C@@H](O)[C@@]2(O)c3c(OC)cc(O[C@@H]4O[C@@H]([C@H](O)CO)CO[C@H]4OC)cc3O[C@@]2(c2ccc(OC)cc2)[C@@H]1c1ccccc1 [silvestrol] |  |  |  |  |  |  | able to induce clamping |  |  |  |  |  |  |  |  |  |  |  |
| CC(/C=C/C(C)=C/[C@@H]1Cc2nc(cs2)[C@@H](C)C[C@@H](N)CC(=O)O[C@@H](C)C/C(C)=C/C=C\C(=O)O1)=C\CN(C)C [PatA, pateamine A] |  |  |  |  |  | Stabilization of TCR-β mRNA | clamping was observed | 1.83 h and 1.83 ± 0.0233 h |  | not increased | significant increase | 3.05 h and 3.05 ± 0.02 h | translation was blocked | equally inhibited all reporters | but not PTC− cells | clamping was observed | approximately threefold | 10 |
